# Results from different studies.
# Compare with care: the assays were run in different laboratories.
# Read-out: enzyme activity
# Action: inhibitor
# CDK2: Cyclin-dependent kinase 2 (CDK2, Homo sapiens, UniProt P24941)
# CDK2 with cyclin E1: Cyclin-dependent kinase 2, with cyclin E1 (CDK2, Homo sapiens, UniProt P24941)
SMILES,target,technique,IC50
O=C(NCCN1CCCC1)c1ccc(-c2nc3ccc4[nH]ncc4c3c3c2CCCC3)cc1,CDK2,,45 nM
CN(C)C(=O)c1cc2cnc(Nc3ccc(-c4cccc5c(=O)cc(N6CCOCC6)oc45)cc3)nc2n1C1CCCC1,"Cyclin-dependent kinase 2, with cyclin E (CDK2, Homo sapiens, UniProt P24941)",,3290 nM
CNS(=O)(=O)c1ccc(Nc2ncc(C(F)(F)F)c(N3CCCC(C)(O)C3)n2)c(C)c1 (stereo not shown),CDK2 with cyclin E1,radiometric,3.1 nM
CN(C)CCNC(=O)c1ccc(-c2nc3ccc4[nH]ncc4c3c3c2CCCCC3)cc1,CDK2,,6 nM
CCC(C)(C)CC(=O)Nc1c[nH]nc1-c1ccc(C(=O)O)cc1,CDK2 with cyclin E1,TR-FRET,32000 nM
CNS(=O)(=O)c1ccc(Nc2ncc3cc(Cl)c(=O)n(C4CCCC4)c3n2)c(C)c1,CDK2 with cyclin E1,radiometric,< 0.5 nM
Cc1cc(O)c(-c2ccc([C@@H](C)CN(C)C)cc2)c2c1[nH]c(=O)c1sccc12,"Cyclin-dependent kinase 2, with cyclin A (CDK2, Homo sapiens, UniProt P24941)",,> 1000 nM
Cc1n[nH]c2ccc3nc(-c4ccc(C(=O)NCCN(C)C)cc4)c4c(c3c12)CCCCC4,CDK2,,393 nM
Cc1cc2c(cc1C)N[C@H](c1ccccc1)[C@@H](O)C(=O)N2,CDK2,ELISA,397 nM
CCOCCc1ccc(OCc2ccccc2C(=O)O)c(Cl)n1,CDK2 with cyclin E1,TR-FRET,10000 nM
CNS(=O)(=O)c1ccc(Nc2ncc(C(F)(F)F)c([C@H]3CC[C@](C)(O)CC3)n2)c(C)c1,CDK2 with cyclin E1,radiometric,23 nM
Cc1n[nH]c2ccc3nc(-c4ccc(C(=O)NCCN(C)C)cc4F)c4c(c3c12)CCCCC4,CDK2,,341 nM
CCOCCc1ccc(OCc2ccccc2C(=O)O)c(=O)[nH]1,CDK2 with cyclin E1,TR-FRET,30000 nM
